The values that follow come from PubChem BioAssay.

The source made the active and inactive calls.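 Rule for the calls, unless noted: active = viability loss from added drug above about 55%, and viability with drug at most 40%, in both replicates (limit read from the data, passing the limit was not always enough); inconclusive = both conditions met in only one replicate; inactive = neither replicate meets both conditions.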

Experiment [1] is described as follows: reducers of endogenous Her2 protein level, primary screen, SKBR3 breast tumor cells, AlphaScreen, ATP viability (AID 461;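 active = Her2 level under about 52% in both replicate screens, with viability over 70% of control, limit read from the data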;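 for Her2 level: lower value means less Her2 protein in the cells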;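 for viability: percent of carrier control wells set as 100% viability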). The following applies: 18-24 h, measured here: SKBR3 viability, ATP luminescence, at 10 µM. For orientation: Bead proximity is the source of the signal in Alpha formats.
Experiment [2] concerns the target Receptor tyrosine-protein kinase erbB-2 (Homo sapiens) (UniProt P04626). The experiment is described as above. The following applies: 18-24 h, at 10 µM, stronger effect = lower value.
Experiment [3] can be described thus: SK-BR-3 cell growth inhibitors, pilot screen, 24 h, human (AID 572;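 active = viability at or below 10% of carrier control in both of two separate runs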;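 note: compound exposure lasted between 18 and 24 h rather than exactly 24 h; 100% = carrier-treated control wells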). The following applies: SK-BR-3 viability, CellTiter-Glo luminescence, at 10 µM, stronger effect = lower value.
Experiment [4] is described as follows: HUVEC growth inhibition – cell-based, human, primary screen (AID 575;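 active = viability at or below 30% in both replicate assays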;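 note: 100% = median of untreated cell wells with 0.1% DMSO on each plate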). The following applies: HUVEC proliferation, CellTiter-Glo luminescence, 72 h; at 10 µM; stronger effect = lower value. In a few lines: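 Test system: primary human umbilical vein endothelial cells; medium: endothelial basal medium with 2% FBS plus growth supplements; dosing: 10 µM compound only; times: 72 h treatment at 37 °C; signal: CTG luminescence; read-out: % viability relative to median vehicle-well signal on each plate; control set: vehicle and MePR control wells; plate: 384-well, collagen-coated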

Experiment [5] is described as follows: growth inhibitors of H69AR lung tumor, primary screen, human, duplicate replicates (AID 580;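 active = viability at or under a set limit in both replicates, limit being median viability minus 3 SD, cut at about 48% in these data, passing the limit was not always enough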;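 note: 100% = mean luminescence of untreated wells and 0% = no signal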). Conditions: H69AR lung tumor cells viability, ATP luminescence, 72 h; at 10 µM; stronger effect = lower value.
Experiment [6] can be described thus: reversal of MRP1-mediated doxorubicin resistance, pilot screen, H69AR cells, doxorubicin co-treatment (AID 601). The following applies: CellTiter-Glo, 72 h, at 10 µM; for differential viability (reversal): stronger effect = higher value. For orientation: Cellular ATP, detected with luciferase, serves as a proxy for viable cell number.
Experiment [7] can be described thus: 384-well plate pilot, post-Golgi transport modulator project, inhibition of yeast transport mutant growth (AID 636; in the data active = inhibition above about 31%). Conditions: absorbance 615 nm, about 18 h, stronger effect = higher value.
The nature of experiment [8]: growth suppression of yeast trafficking mutant, preliminary HTS, modulators of trafficking downstream of Golgi apparatus project, 1536-format plate, OD 615 nm (AID 637; in the data active = inhibition above about 30%). Conditions: yeast transport mutant growth, absorbance 615 nm, 18 h; stronger effect = higher value.
Where [9] appears, read: H69AR cells + 2 uM doxorubicin, measured here: viability with 2 uM doxorubicin, stronger effect = lower value.
Where [10] appears, read: H69AR cells, compound alone cytotoxicity.

Receptor tyrosine-protein kinase erbB-2 (Homo sapiens), sequence (P04626 whole entry, looked up): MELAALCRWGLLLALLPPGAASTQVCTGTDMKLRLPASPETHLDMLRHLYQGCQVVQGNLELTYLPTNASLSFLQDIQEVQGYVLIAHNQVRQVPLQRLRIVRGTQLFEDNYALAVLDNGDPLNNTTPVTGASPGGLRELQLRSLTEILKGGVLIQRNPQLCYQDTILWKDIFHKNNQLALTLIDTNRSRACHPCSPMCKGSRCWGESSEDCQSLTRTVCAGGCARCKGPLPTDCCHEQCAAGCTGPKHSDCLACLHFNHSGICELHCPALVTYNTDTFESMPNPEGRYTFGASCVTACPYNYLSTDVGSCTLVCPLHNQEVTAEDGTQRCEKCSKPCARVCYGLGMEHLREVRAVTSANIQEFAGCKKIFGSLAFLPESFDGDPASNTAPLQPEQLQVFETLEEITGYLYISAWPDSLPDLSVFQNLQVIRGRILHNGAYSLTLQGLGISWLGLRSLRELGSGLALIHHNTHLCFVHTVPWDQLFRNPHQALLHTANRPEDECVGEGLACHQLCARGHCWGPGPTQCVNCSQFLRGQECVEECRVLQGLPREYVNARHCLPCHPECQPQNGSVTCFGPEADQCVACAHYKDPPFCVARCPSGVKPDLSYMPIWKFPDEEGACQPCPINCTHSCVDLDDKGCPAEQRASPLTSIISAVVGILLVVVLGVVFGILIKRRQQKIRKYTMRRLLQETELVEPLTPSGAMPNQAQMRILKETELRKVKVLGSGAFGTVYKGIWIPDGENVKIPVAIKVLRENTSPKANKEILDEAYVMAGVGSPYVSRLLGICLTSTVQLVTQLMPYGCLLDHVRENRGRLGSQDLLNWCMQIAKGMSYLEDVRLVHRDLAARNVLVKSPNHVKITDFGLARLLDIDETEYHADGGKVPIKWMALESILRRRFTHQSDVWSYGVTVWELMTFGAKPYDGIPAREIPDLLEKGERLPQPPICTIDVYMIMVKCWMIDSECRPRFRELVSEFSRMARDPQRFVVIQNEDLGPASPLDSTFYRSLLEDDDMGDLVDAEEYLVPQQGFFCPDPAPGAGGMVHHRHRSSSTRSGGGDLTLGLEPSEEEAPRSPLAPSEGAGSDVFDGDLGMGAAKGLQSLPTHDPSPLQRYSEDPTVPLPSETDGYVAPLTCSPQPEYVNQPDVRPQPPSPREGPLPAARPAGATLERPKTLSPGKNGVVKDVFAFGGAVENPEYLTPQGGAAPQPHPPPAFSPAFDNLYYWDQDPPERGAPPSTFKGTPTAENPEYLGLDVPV

A word on the viability: it is a read-out of living cells in per cent, often relative to untreated cells. One may read the inhibition as the drop in the measured response relative to a control, in per cent. Regarding `Cc1ccc(SCCNS(=O)(=O)c2ccc(F)cc2)cc1`, the viability was 85% in experiment [1]; 85% (inactive) in experiment [3]; 78.8% (inactive) in experiment [4]; 105% (inactive) in experiment [5]; 91.1% in experiment [6] (setting [9]); 105% in experiment [6] (setting [10]). In experiment [2], the Her2 level is 112% (inactive). Moreover, in experiment [6] (H69AR cells + 2 uM doxorubicin), the differential viability (reversal) is 13.5% (inactive). Also, the figures for the inhibition in experiment [7] and in experiment [8] were -6.8% (inactive) and -2.42% (inactive), respectively.

In the case of `CCOC(=O)c1ccc(S(=O)(=O)Nc2cc(C(C)(C)C)no2)cc1`, the viability in experiment [1] is 92%; in experiment [3], 92% (inactive); in experiment [4] it was 112% (inactive); in experiment [5], 101% (inactive); in experiment [6] (setting [9]), 103%; in experiment [6] (setting [10]) it was 101%. In addition, the Her2 level in experiment [2] was 97% (inactive). Also, the differential viability (reversal) in experiment [6] (H69AR cells + 2 uM doxorubicin) was -2.06% (inactive). Besides, the inhibition in experiment [7] was -3.25% (inactive); in experiment [8], -3.81% (inactive).

In the case of `Cc1cc(C(=O)OCCO)c(C#N)c(N)n1`, the viability was 92% in experiment [1]; 92% (inactive) in experiment [3]; 95.9% (inactive) in experiment [4]; 92.1% (inactive) in experiment [5]; 97.6% in experiment [6] (setting [9]); 92.1% in experiment [6] (setting [10]). In addition, in experiment [2], the Her2 level was 90.5% (inactive). Also, the differential viability (reversal) in experiment [6] (H69AR cells + 2 uM doxorubicin) was -5.51% (inactive). Moreover, the inhibition was -3.87% (inactive) in experiment [7] and 1.94% (inactive) in experiment [8].

Take `CCOC(=O)CN(C(=O)CSc1nnc(-c2ccncc2)n1CCCN(C)C)c1ccccc1`: the viability in experiment [1] is 107%; in experiment [3], 107% (inactive); in experiment [4], 106% (inactive); in experiment [5] it was 87.6% (inactive); in experiment [6] (setting [9]), 78.1%; in experiment [6] (setting [10]) it was 87.6%. Also, the Her2 level in experiment [2] is 98.5% (inactive). For the same compound, the differential viability (reversal) in experiment [6] (H69AR cells + 2 uM doxorubicin) is 9.5% (inactive). Further, the inhibition in experiment [7] is -5.19% (inactive); in experiment [8] it was 1.9% (inactive).

As for `COc1cc(NC2=CC(=O)CC(C)(C)C2)cc(OC)c1`, the viability is 77% in experiment [1]; 77% (inactive) in experiment [3]; 85.5% (inactive) in experiment [4]; 96.8% (inactive) in experiment [5]; 90.6% in experiment [6] (setting [9]); 96.8% in experiment [6] (setting [10]). In addition, in experiment [2], the Her2 level was 133% (inactive). The differential viability (reversal) in experiment [6] (H69AR cells + 2 uM doxorubicin) was 6.11% (inactive). In addition, the inhibition is 0.26% (inactive) in experiment [7] and -7.17% (inactive) in experiment [8].

As to `COc1ccc(OC)c(S(=O)(=O)Nc2ccc(C(N)=O)cc2)c1`, the viability in experiment [1] is 98.5%; in experiment [3], 98.5% (inactive); in experiment [4], 110% (inactive); in experiment [5], 94% (inactive); in experiment [6] (setting [9]), 88.4%; in experiment [6] (setting [10]), 94%. Besides, in experiment [2], the Her2 level was 91% (inactive). In addition, the differential viability (reversal) in experiment [6] (H69AR cells + 2 uM doxorubicin) was 5.67% (inactive). In addition, the inhibition in experiment [7] was -4.61% (inactive); in experiment [8] it was -2.3% (inactive).

`COCCOC(=O)C1=C(N)OC2=C(C(=O)CC(C)(C)C2)C1c1cccnc1` (stereo not given): the viability in experiment [1] is 76%; in experiment [3] it was 76% (inactive); in experiment [4], 101% (inactive); in experiment [5], 99% (inactive); in experiment [6] (setting [9]), 91.9%; in experiment [6] (setting [10]), 99%. The Her2 level in experiment [2] is 101% (inactive). The differential viability (reversal) in experiment [6] (H69AR cells + 2 uM doxorubicin) is 7.16% (inactive). For the same compound, the inhibition in experiment [7] was -5.95% (inactive); in experiment [8], -1.31% (inactive).

As for `Cc1ccc(NC(=O)CCN2CCc3ccccc3C2)cc1`, the viability in experiment [1] is 91.5%; in experiment [3], 91.5% (inactive); in experiment [4], 109% (inactive); in experiment [5] it was 99.7% (inactive); in experiment [6] (setting [9]), 101%; in experiment [6] (setting [10]) it was 99.7%. In addition, in experiment [2], the Her2 level is 92.5% (inactive). In addition, the differential viability (reversal) in experiment [6] (H69AR cells + 2 uM doxorubicin) was -0.975% (inactive). The inhibition in experiment [7] is -5.21% (inactive); in experiment [8] it was -4.92% (inactive).

In the case of `Cc1ccc(C(c2sc3nc(C)nn3c2O)N2CC(C)OC(C)C2)cc1` (stereo not given), the viability in experiment [1] was 97%; in experiment [3], 97% (inactive); in experiment [4], 104% (inactive); in experiment [5], 101% (inactive); in experiment [6] (setting [9]), 90.2%; in experiment [6] (setting [10]), 101%. Moreover, the Her2 level in experiment [2] was 93% (inactive). Also, the differential viability (reversal) in experiment [6] (H69AR cells + 2 uM doxorubicin) is 11.1% (inactive). Besides, the inhibition in experiment [7] was -1.17% (inactive); in experiment [8], 0.49% (inactive).

For `CC(=O)c1cccc(NC(=O)N2C3CCC2CC(O)(c2cccnc2)C3)c1` (stereo not given), the viability in experiment [1] was 102%; in experiment [3], 102% (inactive); in experiment [4] it was 100% (inactive); in experiment [5], 106% (inactive); in experiment [6] (setting [9]) it was 96.7%; in experiment [6] (setting [10]), 106%. In experiment [2], the Her2 level is 98.5% (inactive). In addition, the differential viability (reversal) in experiment [6] (H69AR cells + 2 uM doxorubicin) was 9.59% (inactive). For the same compound, the inhibition is 0.41% (inactive) in experiment [7] and -5.83% (inactive) in experiment [8].

Regarding `CC1(C)Cc2nc3oc4c(N(CCO)Cc5ccccc5)ncnc4c3cc2CO1`, the viability in experiment [1] was 95.5%; in experiment [3], 95.5% (inactive); in experiment [4], 92.5% (inactive); in experiment [5] it was 86.2% (inactive); in experiment [6] (setting [9]), 82.1%; in experiment [6] (setting [10]) it was 86.2%. Also, the Her2 level in experiment [2] was 86.5% (inactive). In addition, in experiment [6] (H69AR cells + 2 uM doxorubicin), the differential viability (reversal) is 4.17% (inactive). Further, the inhibition in experiment [7] was -1.76% (inactive); in experiment [8], -4.33% (inactive).

For `CCOC(=O)C(C)(C)Sc1nc2c(cnn2-c2ccc(C)cc2)c(=O)[nH]1`, the viability was 99% in experiment [1]; 99% (inactive) in experiment [3]; 90.4% (inactive) in experiment [4]; 79.9% (inactive) in experiment [5]; 96.3% in experiment [6] (setting [9]); 79.9% in experiment [6] (setting [10]). Also, the Her2 level in experiment [2] was 100% (inactive). The differential viability (reversal) in experiment [6] (H69AR cells + 2 uM doxorubicin) is -16.5% (inactive). The inhibition in experiment [7] was -1.95% (inactive); in experiment [8], -0.79% (inactive).

For `O=C(Nc1ccccc1C(=O)NCC1CCCO1)c1ccco1` (stereo not given), the viability was 110% in experiment [1]; 110% (inactive) in experiment [3]; 97.9% (inactive) in experiment [4]; 98.7% (inactive) in experiment [5]; 100% in experiment [6] (setting [9]); 98.7% in experiment [6] (setting [10]). The Her2 level in experiment [2] is 89% (inactive). The differential viability (reversal) in experiment [6] (H69AR cells + 2 uM doxorubicin) is -1.63% (inactive). Moreover, the inhibition is -1.71% (inactive) in experiment [7] and -5.71% (inactive) in experiment [8].

For `CCOC(=O)N1CCC(N2CC34C=CC(O3)C(C(=O)O)C4C2=O)CC1` (stereo not given), the viability in experiment [1] is 102%; in experiment [3], 102% (inactive); in experiment [4], 92.4% (inactive); in experiment [5], 100% (inactive); in experiment [6] (setting [9]) it was 81.8%; in experiment [6] (setting [10]), 100%. The Her2 level in experiment [2] was 99.5% (inactive). Further, the differential viability (reversal) in experiment [6] (H69AR cells + 2 uM doxorubicin) is 18.3% (inactive). Besides, the inhibition in experiment [7] is -3.73% (inactive); in experiment [8], -4.26% (inactive).

In the case of `CCOC(=O)N1CCN(c2c(NCC3CCN(Cc4cccc(C)c4)CC3)c(=O)c2=O)CC1`, the viability was 102% in experiment [1]; 102% (inactive) in experiment [3]; 81.7% (inactive) in experiment [4]; 107% (inactive) in experiment [5]; 92.2% in experiment [6] (setting [9]); 107% in experiment [6] (setting [10]). In experiment [2], the Her2 level was 89.5% (inactive). Further, the differential viability (reversal) in experiment [6] (H69AR cells + 2 uM doxorubicin) is 15% (inactive). The inhibition in experiment [7] is -2% (inactive); in experiment [8], 2.95% (inactive).

As to `COc1cc(C)nc(OCCNC(=O)COc2ccc(Cl)cc2C)n1`, the viability is 96.5% in experiment [1]; 96.5% (inactive) in experiment [3]; 95.2% (inactive) in experiment [4]; 107% (inactive) in experiment [5]; 98% in experiment [6] (setting [9]); 107% in experiment [6] (setting [10]). Besides, the Her2 level in experiment [2] is 100% (inactive). The differential viability (reversal) in experiment [6] (H69AR cells + 2 uM doxorubicin) is 8.69% (inactive). Moreover, the inhibition in experiment [7] is -0.93% (inactive); in experiment [8] it was 1.64% (inactive).
